Assay results reported in ChEMBL document CHEMBL1134593, “Acyclic and cyclopropyl analogues of adenosine bisphosphate antagonists of the P2Y1 receptor: structure-activity relationships and receptor docking” (J Med Chem, 2001).

What was measured:
P2Y purinoceptor 1 = P2Y purinoceptor 1 (Meleagris gallopavo, UniProt P49652); assay: Inhibitory concentration against P2Y1 receptor in turkey erythrocyte membranes; assay type: cell membranes
Summary of the method: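 Turkey erythrocytes labeled 18–24 h at 37 °C with 2-[3H]myo-inositol in inositol-free DMEM, then lysed hypotonically (5 mM sodium phosphate pH 7.4, 5 mM MgCl2, 1 mM EGTA) to give ghosts. Phospholipase C assayed in Hepes pH 7.0 buffer with 1 μM GTPγS, antagonist and 30 nM 2-MeSADP, 5 min at 30 °C. Total [3H]inositol phosphates quantified by anion exchange.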

[1] = molecular target: P2Y purinoceptor 1 (Meleagris gallopavo) (UniProt P49652); assay: In vitro antagonist activity against turkey P2Y1 receptor, expressed as percent of maximal inhibition at 100 uM; assay type: functional; set-up: scale not given: the % may be the effect or the level left
P2Y purinoceptor 1 (Meleagris gallopavo), sequence (P49652 whole entry): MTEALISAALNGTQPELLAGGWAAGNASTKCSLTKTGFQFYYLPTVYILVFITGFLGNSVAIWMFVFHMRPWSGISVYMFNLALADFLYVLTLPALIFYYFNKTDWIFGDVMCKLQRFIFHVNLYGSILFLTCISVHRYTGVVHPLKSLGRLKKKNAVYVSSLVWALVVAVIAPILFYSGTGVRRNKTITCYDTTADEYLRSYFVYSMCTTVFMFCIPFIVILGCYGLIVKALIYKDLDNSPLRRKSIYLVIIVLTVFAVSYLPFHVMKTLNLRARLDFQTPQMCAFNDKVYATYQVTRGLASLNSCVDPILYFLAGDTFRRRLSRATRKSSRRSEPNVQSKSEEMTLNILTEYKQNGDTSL

P2Y purinoceptor 1, sequence (P49652 whole entry): as above

IC50 (P2Y purinoceptor 1)	Activity [1]	SMILES
2040 nM	100%	CNc1nc(Cl)nc2c1ncn2CC(CCOP(=O)(O)O)CCOP(=O)(O)O
1740 nM	100%	CNc1nc(Cl)nc2c1ncn2C[C@H]1[C@H](COP(=O)(O)O)[C@@H]1COP(=O)(O)O
2170 nM	100%	CNc1nc(Cl)nc2c1ncn2C[C@@H]1[C@H](COP(=O)(O)O)[C@@H]1COP(=O)(O)O
1900 nM	100%	CNc1nc(Cl)nc2c1ncn2CC1CC1(COP(=O)(O)O)COP(=O)(O)O (stereo unspecified)
7860 nM	100%	CNc1nc(Cl)nc2c1ncn2C[C@H](COP(=O)(O)O)OP(=O)(O)O
230 nM	100%	CNc1nc(Cl)nc2c1ncn2CC(COP(=O)(O)O)COP(=O)(O)OP(=O)(O)O (stereo unspecified)
2700 nM	100%	CNc1nc(Cl)nc2c1ncn2CC1[C@H](COP(=O)(O)O)[C@H]1COP(=O)(O)O (stereo partly specified)
37600 nM	65%	CNc1nc(Cl)nc2c1ncn2CC(COC(C)=O)COP(=O)(O)O (stereo unspecified)
840 nM	99%	CNc1nc(Cl)nc2c1ncn2CCC(COP(=O)(O)O)COP(=O)(O)O
480 nM	100%	CNc1nc(Cl)nc2c1ncn2CC(COP(=O)(O)O)COP(=O)(O)O
2100 nM	100%	CNc1nc(Cl)nc2c1ncn2CC=C(COP(=O)(O)O)COP(=O)(O)O
2360 nM	100%	CNc1nc(Cl)nc2c1ncn2C1CC1(COP(=O)(O)O)COP(=O)(O)O (stereo unspecified)
1090 nM	100%	CNc1ncnc2c1ncn2CC(COP(=O)(O)O)COP(=O)(O)O
1470 nM	100%	CNc1nc(Cl)nc2c1ncn2C[C@@H](COP(=O)(O)O)OP(=O)(O)O
4560 nM	100%	CNc1nc(Cl)nc2c1ncn2C(COP(=O)(O)O)COP(=O)(O)O
31000 nM	78%	CNc1nc(Cl)nc2c1ncn2CC(COP(=O)(O)O)COP(=O)(OC)OC (stereo unspecified)
1600 nM	100%	CNc1ncnc2c1ncn2CCC(COP(=O)(O)O)COP(=O)(O)O
22600 nM	68%	CNc1nc(Cl)nc2c1ncn2CC(CO)COP(=O)(O)O (stereo unspecified)
